Test results: ChEMBL document CHEMBL4706565, “Anti-glioma effects of 2-aminothiophene-3-carboxamide derivatives, ANO1 channel blockers” (Eur J Med Chem, 2020)
Activity calls are given as the source filed them. The calls are words filed in the database; no cut-off is given here.

Tests used:
[1] = biological target: T1, Anoctamin-1 (Mus musculus) (UniProt Q8BHY3); assay: Irreversible inhibition of GFP-fused mouse ANO1 channel expressed in HEK293A cells assessed as inhibition of channel current amplitude at 10 uM at membrane potential of +80 mV measured after drug wash-out by patch clamp electrophysiology assay; type: cell-based; conditions: HEK293-A
T1 sequence (whole entry): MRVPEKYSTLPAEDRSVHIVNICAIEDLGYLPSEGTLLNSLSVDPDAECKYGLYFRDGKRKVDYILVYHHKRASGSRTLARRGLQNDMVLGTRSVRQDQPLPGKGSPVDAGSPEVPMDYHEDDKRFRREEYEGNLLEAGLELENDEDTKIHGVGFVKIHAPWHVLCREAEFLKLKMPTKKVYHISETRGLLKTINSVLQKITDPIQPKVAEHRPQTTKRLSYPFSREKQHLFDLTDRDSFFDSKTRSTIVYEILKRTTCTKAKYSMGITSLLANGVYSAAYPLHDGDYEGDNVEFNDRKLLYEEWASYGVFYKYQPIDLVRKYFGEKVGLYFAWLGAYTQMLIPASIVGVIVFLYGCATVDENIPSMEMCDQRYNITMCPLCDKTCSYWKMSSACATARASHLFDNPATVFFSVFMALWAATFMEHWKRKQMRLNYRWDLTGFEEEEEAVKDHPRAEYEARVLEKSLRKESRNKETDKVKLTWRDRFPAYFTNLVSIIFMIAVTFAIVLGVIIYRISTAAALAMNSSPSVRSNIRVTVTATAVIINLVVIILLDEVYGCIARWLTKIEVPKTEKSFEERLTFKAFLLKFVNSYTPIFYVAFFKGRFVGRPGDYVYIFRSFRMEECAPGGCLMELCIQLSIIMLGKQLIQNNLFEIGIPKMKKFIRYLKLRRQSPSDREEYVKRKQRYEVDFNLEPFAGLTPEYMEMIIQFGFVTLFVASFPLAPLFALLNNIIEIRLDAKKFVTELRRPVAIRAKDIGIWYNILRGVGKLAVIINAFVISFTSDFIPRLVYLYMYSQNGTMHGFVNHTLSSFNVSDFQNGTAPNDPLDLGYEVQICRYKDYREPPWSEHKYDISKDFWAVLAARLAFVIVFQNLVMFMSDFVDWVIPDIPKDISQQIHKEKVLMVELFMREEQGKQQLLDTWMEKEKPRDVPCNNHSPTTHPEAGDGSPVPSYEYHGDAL
How it was run: (§1)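 Whole-cell recording at room temperature in HEK293A cells transfected with GFP-mANO1, GFP-mANO2 or GFP-mTTYH1. 1 s ramps from +80 to -80 mV, holding potential -10 mV. For ANO1/ANO2: pipette CsCl 146 mM with Ca-EGTA-NMDG, pH 7.3; bath NaCl-based, pH 7.3. For TTYH1: Tris-aspartate pipette (pH 7.2) and Tris-HCl bath (pH 7.4), with […] and BaCl2 added to block K+ channels, and hypotonic (220 mOsm/kg) bath. Washout recordings assessed reversibility.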

[2] = biological target: T1, Anoctamin-1 (Mus musculus); assay: Reversible inhibition of GFP-fused mouse ANO1 channel expressed in HEK293A cells assessed as channel current amplitude at 10 uM at membrane potential of +80 mV measured after drug wash-out by patch clamp electrophysiology assay; type: cell-based; parameters: scale not given: the % may be the effect or the level left; conditions: HEK293-A; how it was run: as §1
U-251 = assay: Antiproliferative activity against human U251 cells overexpressing ANO1 assessed as reduction in cell viability in presence of temozolomide measured after 72 hrs by Celltiter-glo assay; type: functional

Row | Structure (SMILES) | inhibition [1] | Activity [2] | GI50 (U-251)
1 | NC(=O)c1c(NC(=S)NC(=O)c2ccc(Cl)cc2)sc2c1CCC2 | Active |  | 
2 | CC(C)(C)C(=O)Nc1sc2c(c1C(N)=O)CCC(C(C)(C)C)C2 (stereo not drawn) |  | 85.8% | 5.32 µM
